How the values were obtained:
Details in all cases: stereoisomer not certain
OR10G2 (Homo sapiens) = target: T1, OR10G2 (Homo sapiens) (UniProt Q8NGC3)
T1 sequence (whole entry): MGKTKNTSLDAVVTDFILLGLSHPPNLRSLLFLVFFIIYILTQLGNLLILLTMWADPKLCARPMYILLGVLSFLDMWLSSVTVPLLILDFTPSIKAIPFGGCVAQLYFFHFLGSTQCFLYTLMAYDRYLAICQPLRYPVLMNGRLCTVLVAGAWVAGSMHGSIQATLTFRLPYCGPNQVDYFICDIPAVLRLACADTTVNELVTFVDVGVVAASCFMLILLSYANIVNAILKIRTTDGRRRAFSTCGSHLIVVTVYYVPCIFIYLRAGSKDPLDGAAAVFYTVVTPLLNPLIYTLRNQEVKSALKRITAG
Outline: (§1)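 Transient luciferase assays in mammalian cell lines were common, though methods varied by source. The values come from published papers and their supplementary material, with extra details from the original authors when needed. Responsive refers to a measured signal the original authors judged statistically different from baseline, and non-responsive (inactive) to the remainder.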

OR10G3 (Homo sapiens) = target: T2, OR10G3 (Homo sapiens) (UniProt Q8NGC4)
T2 sequence (whole entry): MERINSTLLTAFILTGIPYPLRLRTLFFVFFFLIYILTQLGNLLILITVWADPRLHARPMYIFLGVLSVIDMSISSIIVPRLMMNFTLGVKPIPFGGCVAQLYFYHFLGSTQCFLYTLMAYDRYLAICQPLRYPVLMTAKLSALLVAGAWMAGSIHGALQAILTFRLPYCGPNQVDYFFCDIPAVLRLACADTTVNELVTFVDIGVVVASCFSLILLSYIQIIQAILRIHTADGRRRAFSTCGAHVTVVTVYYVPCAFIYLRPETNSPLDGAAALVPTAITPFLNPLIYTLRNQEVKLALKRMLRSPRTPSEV
Outline: as §1

OR10G4 (Homo sapiens) = target: T3, OR10G4 (Homo sapiens) (UniProt Q8NGN3)
T3 sequence (whole entry): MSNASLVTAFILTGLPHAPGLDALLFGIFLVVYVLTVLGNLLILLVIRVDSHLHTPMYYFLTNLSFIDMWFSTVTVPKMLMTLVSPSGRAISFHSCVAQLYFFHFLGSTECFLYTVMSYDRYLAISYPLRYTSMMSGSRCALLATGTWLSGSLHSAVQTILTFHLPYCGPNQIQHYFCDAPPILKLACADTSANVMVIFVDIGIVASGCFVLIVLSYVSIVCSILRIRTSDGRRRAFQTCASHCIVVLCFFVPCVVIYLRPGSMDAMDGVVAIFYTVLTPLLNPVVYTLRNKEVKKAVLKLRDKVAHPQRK
Outline: as §1

OR10G6 (Homo sapiens) = target: T4, OR10G6 (Homo sapiens) (UniProt Q8NH81)
T4 sequence (whole entry): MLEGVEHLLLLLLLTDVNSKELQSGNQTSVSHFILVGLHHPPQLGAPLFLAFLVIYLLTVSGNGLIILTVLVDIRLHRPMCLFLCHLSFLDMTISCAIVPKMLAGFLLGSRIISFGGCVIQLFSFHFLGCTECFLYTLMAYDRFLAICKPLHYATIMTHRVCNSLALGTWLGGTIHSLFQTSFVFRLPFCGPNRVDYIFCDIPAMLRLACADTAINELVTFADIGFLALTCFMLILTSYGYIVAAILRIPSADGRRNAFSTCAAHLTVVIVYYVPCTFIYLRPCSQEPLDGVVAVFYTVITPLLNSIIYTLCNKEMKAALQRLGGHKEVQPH
Outline: as §1

OR10G7 (Homo sapiens) = target: T5, OR10G7 (Homo sapiens) (UniProt Q8NGN6)
T5 sequence (whole entry): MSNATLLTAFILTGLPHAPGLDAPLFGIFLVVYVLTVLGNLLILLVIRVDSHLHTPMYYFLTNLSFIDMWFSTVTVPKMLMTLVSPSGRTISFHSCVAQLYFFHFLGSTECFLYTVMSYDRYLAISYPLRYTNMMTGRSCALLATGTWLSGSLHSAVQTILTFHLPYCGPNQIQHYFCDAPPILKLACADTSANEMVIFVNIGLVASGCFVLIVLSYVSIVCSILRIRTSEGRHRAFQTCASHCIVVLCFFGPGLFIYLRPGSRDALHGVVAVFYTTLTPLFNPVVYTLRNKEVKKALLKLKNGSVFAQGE
Outline: as §1

OR10G8 (Homo sapiens) = target: T6, OR10G8 (Homo sapiens) (UniProt Q8NGN5)
T6 sequence (whole entry): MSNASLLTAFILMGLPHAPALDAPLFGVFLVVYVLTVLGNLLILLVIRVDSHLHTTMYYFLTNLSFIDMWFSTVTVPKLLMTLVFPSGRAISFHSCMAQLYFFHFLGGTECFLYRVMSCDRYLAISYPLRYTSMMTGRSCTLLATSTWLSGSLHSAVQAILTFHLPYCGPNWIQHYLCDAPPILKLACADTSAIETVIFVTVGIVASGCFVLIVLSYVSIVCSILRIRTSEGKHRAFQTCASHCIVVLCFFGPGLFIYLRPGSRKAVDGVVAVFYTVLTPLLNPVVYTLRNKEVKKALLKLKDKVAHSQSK
Outline: as §1

OR10G9 (Homo sapiens) = target: T7, OR10G9 (Homo sapiens) (UniProt Q8NGN4)
T7 sequence (whole entry): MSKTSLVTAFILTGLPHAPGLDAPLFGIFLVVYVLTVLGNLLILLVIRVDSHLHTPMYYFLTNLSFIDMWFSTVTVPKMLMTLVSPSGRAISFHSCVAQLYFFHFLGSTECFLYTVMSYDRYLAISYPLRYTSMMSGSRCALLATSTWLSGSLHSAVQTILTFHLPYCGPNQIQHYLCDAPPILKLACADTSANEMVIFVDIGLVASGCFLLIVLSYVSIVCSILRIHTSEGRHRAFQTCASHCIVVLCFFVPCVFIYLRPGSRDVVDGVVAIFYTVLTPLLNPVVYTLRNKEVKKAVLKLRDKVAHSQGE
Outline: as §1

OR10H1 (Homo sapiens) = target: T8, OR10H1 (Homo sapiens) (UniProt Q9Y4A9)
T8 sequence (whole entry): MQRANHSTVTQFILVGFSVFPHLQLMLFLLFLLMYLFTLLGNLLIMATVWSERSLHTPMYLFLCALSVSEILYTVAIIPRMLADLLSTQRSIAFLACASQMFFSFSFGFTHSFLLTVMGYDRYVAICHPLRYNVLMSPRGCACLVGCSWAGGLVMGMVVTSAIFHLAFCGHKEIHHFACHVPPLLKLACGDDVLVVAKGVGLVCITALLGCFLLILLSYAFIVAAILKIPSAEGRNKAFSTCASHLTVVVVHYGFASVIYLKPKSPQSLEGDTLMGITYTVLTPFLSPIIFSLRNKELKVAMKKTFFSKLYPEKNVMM
Outline: as §1

OR10H2 (Homo sapiens) = target: T9, OR10H2 (Homo sapiens) (UniProt O60403)
T9 sequence (whole entry): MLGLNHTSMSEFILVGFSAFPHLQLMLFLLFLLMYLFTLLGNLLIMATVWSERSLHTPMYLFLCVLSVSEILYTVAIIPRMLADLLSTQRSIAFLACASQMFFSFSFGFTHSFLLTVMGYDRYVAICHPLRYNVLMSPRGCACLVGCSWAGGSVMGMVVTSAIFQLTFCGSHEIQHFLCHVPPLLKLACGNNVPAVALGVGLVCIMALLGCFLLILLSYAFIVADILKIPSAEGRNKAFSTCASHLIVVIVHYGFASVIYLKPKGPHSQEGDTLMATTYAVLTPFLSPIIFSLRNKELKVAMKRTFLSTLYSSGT
Outline: as §1

OR10H3 (Homo sapiens) = target: T10, OR10H3 (Homo sapiens) (UniProt O60404)
T10 sequence (whole entry): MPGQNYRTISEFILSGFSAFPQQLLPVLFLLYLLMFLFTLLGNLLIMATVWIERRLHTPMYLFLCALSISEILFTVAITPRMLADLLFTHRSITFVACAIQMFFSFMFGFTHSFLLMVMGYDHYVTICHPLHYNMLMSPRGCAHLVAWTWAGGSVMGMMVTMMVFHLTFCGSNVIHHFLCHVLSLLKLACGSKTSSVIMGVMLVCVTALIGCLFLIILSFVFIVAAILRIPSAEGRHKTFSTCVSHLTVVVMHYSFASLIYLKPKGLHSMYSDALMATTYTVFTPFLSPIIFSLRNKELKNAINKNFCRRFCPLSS
Outline: as §1

Measured: odorant receptor agonist call;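 further: active if original authors judged signal statistically different from baseline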

CC1=C(O)C(=O)OC1C (stereo not given)
inactive: all assays above
